Activity calls are given as the source filed them. The calls are words filed in the database; no cut-off is given here.
What was measured:
[1] = test system: Mus musculus; assay: Immunostimulatory activity in C57BL/6J mouse assessed as IL4 level at 5 ug, ip at 2 hrs by sandwich ELISA relative to KRN7000; assay type: functional
[2] = test system: Mus musculus; assay: Immunostimulatory activity in C57BL/6J mouse assessed as IFNgamma level at 5 ug, ip at 16 hrs by sandwich ELISA relative to KRN7000; assay type: functional
[3] = test system: Mus musculus; assay: Immunostimulatory activity in C57BL/6J mouse assessed as increase in IL4 level at 2 ug, iv by cytometric bead array method; assay type: functional, organism-based
Summary of the method: (§1)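 Mice were 8-week C57BL/6J kept under SPF conditions. Glycolipid was dissolved in DMSO (1.0 mg/mL, 80 °C, 30 min), diluted to 200 µg/mL in PBS with 0.5% Tween20, then to 10 µg/mL in PBS. A 200 µL dose (2 µg/mouse) was given iv. Retro-orbital plasma was taken at 3–60 h. IFN-γ was read by ELISA and IL-4 by CBA. Data are mean ± SD of 3 mice, repeated 3 times.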

[4] = test system: Mus musculus; assay: Immunostimulatory activity in C57BL/6J mouse assessed as increase in IFNgamma level at 2 ug, iv upto 24 hrs by ELISA; assay type: functional, organism-based; summary of the method: as §1
[5] = test system: Mus musculus; assay: Immunostimulatory activity in C57BL/6J mouse assessed as IFNgamma level at 2 ug, iv upto 24 hrs by ELISA relative to KRN7000; assay type: functional
[6] = test system: Mus musculus; assay: Immunostimulatory activity in C57BL/6J mouse assessed as IL4 level at 2 ug, iv by cytometric bead array method relative to KRN7000; assay type: functional
[7] = test system: Mus musculus; assay: Immunostimulatory activity in C57BL/6J mouse assessed as increase in IL12p70 level at 2 ug, iv from 3 to 12 hrs by cytometric bead array method relative to KRN7000; assay type: functional, organism-based
Summary of the method: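 Eight-week SPF C57BL/6J mice received 2 µg glycolipid iv (200 µL of 10 µg/mL in PBS, from a DMSO stock diluted in PBS/0.5% Tween20). Plasma was collected from the retro-orbital plexus with heparinized capillaries at 3, 6, 12, 24, 36, 48 and 60 h. IL-12p70 was quantified by cytometric bead array.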

| Compound | Activity [3] | Activity [4] | also measured |
| --- | --- | --- | --- |
| CCCCCCCCCCCCCCCCCCCCCCCCC(F)(F)C(=O)N[C@@H](CO[C@H]1O[C@H](CO)[C@H](O)[C@H](O)[C@H]1O)[C@H](O)[C@H](O)CCCCCCCCCCCCCC | – | – | Activity [1]: 100%; Activity [2]: 50% |
| CCCCCCCCCCCCCCCCNC(=S)N[C@@H](CO[C@H]1O[C@H](CO)[C@H](O)[C@H](O)[C@H]1O)[C@H](O)[C@H](O)CCCCCCCCCCCCCC | inactive | inactive | – |
| CCCCCCCCCCCCCCCCCC(=O)N[C@@H](CO[C@H]1O[C@H](CO)[C@H](O)[C@H](O)[C@H]1O)[C@H](O)[C@H](O)CCCCCCCCCCCCCC | – | – | Activity [5]: 10%; Activity [6]: 40% |
| CCCCCCCCCCCCCCCCCCCCCCCCCC(=O)N[C@@H](CO[C@H]1C[C@H](CO)[C@H](O)[C@H](O)[C@H]1O)[C@H](O)[C@H](O)CCCCCCCCCCCCCC | – | Active | – |
| CCCCCCCCCCCCCCCCNC(=O)N[C@@H](CO[C@H]1O[C@H](CO)[C@H](O)[C@H](O)[C@H]1O)[C@H](O)[C@H](O)CCCCCCCCCCCCCC | Active | Active | – |
| CCCCCCCCCCCCCC[C@@H](O)[C@@H](O)[C@H](CO[C@H]1O[C@H](CO)[C@H](O)[C@H](O)[C@H]1O)NC(=O)CCCCCc1ccccc1 | – | inactive | – |
| CCCCCCCCCCCCCCCCCCCCCCCCNC(=O)N[C@@H](CO[C@H]1O[C@H](CO)[C@H](O)[C@H](O)[C@H]1O)[C@H](O)[C@H](O)CCCCCCCCCCCCCC | – | Active | Activity [7]: Active |
| CCCCCCCCCCCCCCCCCCCCCCCCCC(=O)N[C@@H](CO[C@H]1O[C@H](CO)[C@H](O)[C@H](O)[C@H]1O)[C@H](O)[C@H](O)CCCCCCCCCCCCCC | Active | – | – |
| CCCCCCCCCCCCCCCCCCCCCCCCNC(=O)N[C@@H](CO[C@H]1O[C@H](COC)[C@H](O)[C@H](O)[C@H]1O)[C@H](O)[C@H](O)CCCCCCCCCCCCCC | – | Active | Activity [7]: Active |
| CCCCCCCCCCCCCC[C@@H](O)[C@@H](O)[C@H](CO[C@H]1O[C@H](CO)[C@H](O)[C@H](O)[C@H]1O)NC(=O)NCCCCCc1ccccc1 | inactive | inactive | – |
| CCCCCCCCCCCCCCCCCCCCCCCCCC(=O)N[C@@H](CO[C@H]1C[C@H](COC)[C@H](O)[C@H](O)[C@H]1O)[C@H](O)[C@H](O)CCCCCCCCCCCCCC | – | Active | – |
| CCCCCCCCCCCCCCCCCCCCCCCCCC(=O)N[C@@H](CC[C@H]1O[C@H](CO)[C@H](O)[C@H](O)[C@H]1O)[C@H](O)[C@H](O)CCCCCCCCCCCCCC | – | Active | – |
| CCCCCCCCCCCCCCCCCCCCCCCCCC(=O)N[C@@H](CS[C@H]1O[C@H](CO)[C@H](O)[C@H](O)[C@H]1O)[C@H](O)[C@H](O)CCCCCCCCCCCCCC | – | inactive | – |
| CCCCCCCCCCCCCC[C@@H](O)[C@@H](O)[C@H](CO[C@H]1O[C@H](CO)[C@H](O)[C@H](O)[C@H]1O)NC(=O)NCCCCCCCC | Active | Active | – |

From ChEMBL document CHEMBL2062400, “RCAI-84, 91, and 105-108, ureido and thioureido analogs of KRN7000: their synthesis and bioactivity for mouse lymphocytes to produce Th1-biased cytokines” (Bioorg Med Chem, 2012)
